Source: PMC12278818 (RSC Advances, 2025)

Columns and labels:
A549 cell line = assay: MTT-based cytotoxicity on lung cancer cell line; design: species or system human
Summary of the method: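 A549 lung cancer cells were exposed to test compounds for 24 h, with cisplatin as the reference. Viability was measured by MTT: viable cells reduce the dye to formazan crystals, which are dissolved in solvent and read at 570 nm. IC50 is the half-maximal inhibitory concentration.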

InhA enzyme = InhA enzyme (Mycobacterium tuberculosis, UniProt P9WGR1); assay: InhA enzyme inhibition assay; format: biochemical, M. tuberculosis; settings: for inhibition at 50 µM: read-out: % inhibition InhA at 50 μM of inhibitor
Chain of InhA enzyme (P9WGR1 whole entry, looked up): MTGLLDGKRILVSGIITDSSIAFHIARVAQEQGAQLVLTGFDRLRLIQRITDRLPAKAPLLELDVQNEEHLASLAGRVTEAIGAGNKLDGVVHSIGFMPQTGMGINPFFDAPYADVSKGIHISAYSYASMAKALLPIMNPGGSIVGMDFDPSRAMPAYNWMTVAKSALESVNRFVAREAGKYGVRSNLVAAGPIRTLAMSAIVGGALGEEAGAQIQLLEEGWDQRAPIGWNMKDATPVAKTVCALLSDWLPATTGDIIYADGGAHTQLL

[1] = test system: mouse macrophage cell line (RAW 264.7); settings: RAW 264.7, 48 h, MTT
[2] = test system: Mycobacterium tuberculosis H37Rv; assay: Microplate alamar blue assay; format: cell-based; settings: MABA, 7 days, unit as printed mg mL^−1

Row | Compound | IC50 (A549 cell line; Homo sapiens, A549) [µM] | inhibition at 50 µM (InhA enzyme) [%] | % Toxicity at 25 μg mL^−1 [1] [%] | also measured
1 | COc1ccc(-c2cc(-c3ccc(-n4cccc4)cc3)nc(N)n2)c(OC)c1 [Compound 4c, 4-(4-(1H-Pyrrol-1-yl)phenyl)-6-(2,4-dimethoxyphenyl)pyrimidin-2-amine] | 55.1 | 16 | 25.80 | –
2 | 4-(4-(1H-Pyrrol-1-yl)phenyl)-6-(furan-3-yl)pyrimidin-2-amine [Compound 4b] | – | – | – | MIC values [2]: 25 mg/mL
3 | Nc1nc(-c2ccc(-n3cccc3)cc2)cc(-c2ccc(Cl)cc2Cl)n1 [Compound 4h, 4-(4-(1H-Pyrrol-1-yl)phenyl)-6-(2,4-dichlorophenyl)pyrimidin-2-amine] | 105 | < 5 | 26.80 | –
4 | CC(C)c1ccc(C=CC(=O)c2ccc(-n3cccc3)cc2)cc1 [Compound 3k, 1-(4-(1H-Pyrrol-1-yl)phenyl)-3-(4-isopropylphenyl)prop-2-en-1-one] | – | 36 | 30.1 | –
5 | N.N.[Cl][Pt][Cl] [Cisplatin, reference compound] | – | – | – | IC50 (A549 cell line; A549, MTT): 9.9 µM
6 | O=C(C=Cc1cccs1)c1ccc(-n2cccc2)cc1 [Compound 3l, 1-(4-(1H-Pyrrol-1-yl)phenyl)-3-(thiophen-2-yl)prop-2-en-1-one] | – | 36 | 26.6 | –
7 | COc1ccc(-c2cc(-c3ccc(-n4cccc4)cc3)nc(N)n2)cc1 [Compound 4g, 4-(4-(1H-Pyrrol-1-yl)phenyl)-6-(4-methoxyphenyl)pyrimidin-2-amine] | 49.4 | 36 | 19.09 | –
8 | COc1cccc(-c2cc(-c3ccc(-n4cccc4)cc3)nc(N)n2)c1O [Compound 4u, 2-(6-(4-(1H-Pyrrol-1-yl)phenyl)-2-aminopyrimidin-4-yl)-6-methoxyphenol] | – | < 5 | 19.10 | % inhibition InhA at 50 μM of inhibitor (InhA enzyme; 50 μM inhibitor): no inhibition
9 | 1-(4-(1H-Pyrrol-1-yl)phenyl)-6-(4-(dimethyl amino)phenyl)hexa-2,5-dien-1-one [Compound 3v] | – | – | – | MIC values [2]: 25 mg/mL
10 | CC(C)c1ccc(-c2cc(-c3ccc(-n4cccc4)cc3)nc(N)n2)cc1 [Compound 4k, 4-(4-(1H-Pyrrol-1-yl)phenyl)-6-(4-isopropylphenyl)pyrimidin-2-amine] | 123 | 10 | 28.90 | –
11 | 1-(4-(1H-Pyrrol-1-yl)phenyl)-6-phenylhexa-2,5-dien-1-one [Compound 3r] | – | – | – | MIC values [2]: >25 mg/mL
